The text below walks through data of ChEMBL document CHEMBL1914452, “Arene- and quinoline-sulfonamides as novel 5-HT7 receptor ligands” (Bioorg Med Chem, 2011).

pKi: −log10 of the molar value.

For data set [1], the system named is Mus musculus. Put plainly: Antidepressant like activity in Albino Swiss mouse assessed as reduction of immobility time at 5 mg/kg, ip administered 30 mins before test measured during final 4 mins of the 6 mins session by forced swimming test (reference value: 165 +/- 9.6 sec). It is filed as functional. To be noted: route intraperitoneal.
Data set [2] relates to Mus musculus. Put plainly: Antidepressant like activity in Albino Swiss mouse assessed as reduction of immobility time at 10 mg/kg, ip administered 30 mins before test measured during final 4 mins of the 6 mins session by forced swimming test (reference value: 165 +/- 9.6 sec). It is filed as functional. To be noted: route intraperitoneal.
Data set [3] relates to Mus musculus. The data set is described as follows: Antidepressant like activity in Albino Swiss mouse assessed as reduction of immobility time at 20 mg/kg, ip administered 30 mins before test measured during final 4 mins of the 6 mins session by forced swimming test (reference value: 165 +/- 9.6 sec). It is filed as functional. Particulars: route intraperitoneal.
Data set [4] relates to Mus musculus. The data set is described as follows: Antidepressant like activity in Albino Swiss mouse assessed as reduction in immobility time at 10 mg/kg, ip administered 30 mins before test measured during final 4 mins of the 6 mins session by forced swimming test. It is filed as functional. The arrangement: scale not given: the % may be the effect or the level left. Particulars: route intraperitoneal.

In data set [5] the test system is Mus musculus. The data set is described as follows: Neurotoxicity in Albino Swiss mouse assessed as effect on number of crossings at 10 mg/kg, ip administered 30 mins before test measured for 2 to 6 mins. It is filed as toxicity, organism-based. The arrangement: dose 10 mg/kg, route intraperitoneal. To be noted: in vivo. An outline of the steps: (§1)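 Spontaneous locomotor activity in mice, recorded over 2–6 min (the swim-test observation window) or over a 30-min session. Drug was suspended in 1% aqueous Tween 80 and given ip at 10 ml/kg, 30 min beforehand, with vehicle-injected controls. Tests ran blind during the light phase (09.00–14.00 h), using 7–10 animals per dose, each used once.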

Data set [6] relates to Mus musculus. The data set is described as follows: Neurotoxicity in Albino Swiss mouse assessed as effect on number of crossings at 10 mg/kg, ip administered 30 mins before test measured for 30 mins. It is filed as toxicity, organism-based. On the set-up: dose 10 mg/kg, route intraperitoneal. To be noted: in vivo, 0.5 h. An outline of the steps:
as §1

In data set [7] the target is T1, 5-hydroxytryptamine receptor 1A (Rattus norvegicus, UniProt P19327).
T1 sequence (P19327 whole entry): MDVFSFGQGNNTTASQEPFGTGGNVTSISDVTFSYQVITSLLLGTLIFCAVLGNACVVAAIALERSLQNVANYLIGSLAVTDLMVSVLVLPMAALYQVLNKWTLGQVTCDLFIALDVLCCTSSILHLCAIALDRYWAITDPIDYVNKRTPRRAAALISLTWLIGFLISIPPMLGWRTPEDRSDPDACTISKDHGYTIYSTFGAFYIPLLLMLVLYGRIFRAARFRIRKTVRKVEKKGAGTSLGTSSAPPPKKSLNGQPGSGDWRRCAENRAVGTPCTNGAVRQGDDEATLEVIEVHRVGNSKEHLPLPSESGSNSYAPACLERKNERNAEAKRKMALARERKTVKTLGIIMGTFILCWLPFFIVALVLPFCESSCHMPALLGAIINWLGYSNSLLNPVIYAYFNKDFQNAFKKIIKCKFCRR
The data set is described as follows: Displacement of [3H]-8-OH-DPAT from 5-HT1A receptor in rat hippocampus by liquid scintillation counting. It is filed as tissue-based. A digest of the protocol:
(§2)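 Competition binding with 7–9 compound concentrations, each run in triplicate. 5-HT1A, 5-HT2A and α1 sites were native. 5-HT6 used [3H]-LSD and 5-HT7 used [3H]-5-CT, both on cloned human receptors stably expressed in HEK293 cells. After incubation, samples were vacuum-filtered through GF/B filters and washed with ice-cold buffer. Bound radioactivity was counted by liquid scintillation.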

Data set [8] deals with 5-hydroxytryptamine receptor 2A (Rattus norvegicus, UniProt P14842). Put plainly: Displacement of [3H]-ketanserin from 5-HT2A receptor in rat cortex by liquid scintillation counting. An outline of the steps: as §2
In data set [9] the target is T2, 5-hydroxytryptamine receptor 7 (Homo sapiens, UniProt P34969). The data set is described as follows: Displacement of [3H]-5-CT from human 5-HT7 receptor expressed in HEK293 cells after 1 hr by liquid scintillation counting. It is filed as cell-based. An outline of the steps:
as §2

Data set [10] concerns the target T3, Adrenergic receptor alpha-1 (Rattus norvegicus, UniProt P15823+P23944+P43140).
T3 sequence (P15823 whole entry): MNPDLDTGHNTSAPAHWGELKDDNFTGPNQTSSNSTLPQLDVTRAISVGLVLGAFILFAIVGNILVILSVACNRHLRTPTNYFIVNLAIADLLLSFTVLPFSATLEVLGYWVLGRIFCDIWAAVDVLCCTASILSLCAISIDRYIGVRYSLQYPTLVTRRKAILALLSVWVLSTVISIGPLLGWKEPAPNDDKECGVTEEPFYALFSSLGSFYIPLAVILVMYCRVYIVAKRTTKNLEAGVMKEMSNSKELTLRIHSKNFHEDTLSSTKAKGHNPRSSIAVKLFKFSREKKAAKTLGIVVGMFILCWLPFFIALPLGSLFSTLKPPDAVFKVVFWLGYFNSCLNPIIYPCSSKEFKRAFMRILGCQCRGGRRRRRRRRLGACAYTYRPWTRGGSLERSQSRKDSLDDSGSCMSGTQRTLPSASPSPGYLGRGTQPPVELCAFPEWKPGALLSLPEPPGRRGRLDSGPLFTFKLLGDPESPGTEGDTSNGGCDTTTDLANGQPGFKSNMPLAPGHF
T3 sequence (P23944 whole entry): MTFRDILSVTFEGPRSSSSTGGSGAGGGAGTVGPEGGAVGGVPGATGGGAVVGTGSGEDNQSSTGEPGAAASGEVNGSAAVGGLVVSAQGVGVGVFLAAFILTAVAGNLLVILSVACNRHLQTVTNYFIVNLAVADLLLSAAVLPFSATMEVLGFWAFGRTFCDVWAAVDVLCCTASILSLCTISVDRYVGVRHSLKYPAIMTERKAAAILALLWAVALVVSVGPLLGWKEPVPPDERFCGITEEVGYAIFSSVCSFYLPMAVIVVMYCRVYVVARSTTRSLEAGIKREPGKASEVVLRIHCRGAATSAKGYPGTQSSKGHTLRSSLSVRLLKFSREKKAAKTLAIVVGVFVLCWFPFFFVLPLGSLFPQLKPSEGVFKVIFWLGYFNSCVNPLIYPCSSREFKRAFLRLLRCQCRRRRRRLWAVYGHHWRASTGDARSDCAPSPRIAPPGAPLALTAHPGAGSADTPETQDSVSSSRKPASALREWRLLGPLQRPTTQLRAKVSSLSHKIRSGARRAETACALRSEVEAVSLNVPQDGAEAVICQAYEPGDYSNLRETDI
T3 sequence (P43140 whole entry): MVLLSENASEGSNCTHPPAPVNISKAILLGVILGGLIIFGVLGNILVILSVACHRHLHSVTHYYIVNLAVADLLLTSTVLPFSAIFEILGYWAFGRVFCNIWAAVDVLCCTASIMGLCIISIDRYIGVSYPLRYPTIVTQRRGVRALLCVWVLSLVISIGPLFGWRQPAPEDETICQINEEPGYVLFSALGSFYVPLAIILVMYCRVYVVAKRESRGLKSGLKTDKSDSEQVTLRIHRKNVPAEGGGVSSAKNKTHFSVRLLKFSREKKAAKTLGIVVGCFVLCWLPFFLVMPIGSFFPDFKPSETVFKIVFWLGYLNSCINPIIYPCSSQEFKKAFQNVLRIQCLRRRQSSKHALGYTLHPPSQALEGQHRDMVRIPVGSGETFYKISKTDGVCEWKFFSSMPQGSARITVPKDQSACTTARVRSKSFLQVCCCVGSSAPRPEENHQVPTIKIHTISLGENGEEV
The data set is described as follows: Displacement of [3H]-prazosin from alpha 1 receptor in rat cortex by liquid scintillation counting. An outline of the steps: as §2

Data set [11] has as its target 5-hydroxytryptamine receptor 6 (Homo sapiens, UniProt P50406). The data set is described as follows: Displacement of [3H]-LSD from human 5-HT6 receptor expressed in HEK293 cells after 1 hr by liquid scintillation counting. It is filed as cell-based. An outline of the steps: as §2
Data set [12] concerns HEK293. The data set is described as follows: Selectivity ratio of Ki for 5-HT1A receptor in rat hippocampus to Ki for human 5-HT7 receptor expressed in HEK293 cells. It is filed as cell-based.
The target of data set [13] is T2, 5-hydroxytryptamine receptor 7. The data set is described as follows: Antagonist activity at human 5-HT7 receptor expressed in CHO cells assessed as inhibition of serotonin-induced intracellular cAMP accumulation preincubated for 20 mins measured after 10 mins by radioimmunoassay. It is filed as functional, cell-based.

T2 sequence (P34969 whole entry): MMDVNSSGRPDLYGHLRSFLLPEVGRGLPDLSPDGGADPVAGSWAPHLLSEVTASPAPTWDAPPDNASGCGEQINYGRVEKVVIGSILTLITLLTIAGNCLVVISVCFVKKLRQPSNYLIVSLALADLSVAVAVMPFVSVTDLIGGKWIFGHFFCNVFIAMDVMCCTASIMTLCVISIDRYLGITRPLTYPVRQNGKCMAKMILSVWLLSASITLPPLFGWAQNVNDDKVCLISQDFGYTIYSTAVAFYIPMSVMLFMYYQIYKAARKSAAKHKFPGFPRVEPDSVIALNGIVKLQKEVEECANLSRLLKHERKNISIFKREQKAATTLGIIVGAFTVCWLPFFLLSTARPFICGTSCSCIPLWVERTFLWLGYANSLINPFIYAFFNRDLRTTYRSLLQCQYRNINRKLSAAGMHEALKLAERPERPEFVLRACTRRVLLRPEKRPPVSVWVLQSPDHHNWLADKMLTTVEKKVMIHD
Chain of 5-hydroxytryptamine receptor 6 (P50406 whole entry): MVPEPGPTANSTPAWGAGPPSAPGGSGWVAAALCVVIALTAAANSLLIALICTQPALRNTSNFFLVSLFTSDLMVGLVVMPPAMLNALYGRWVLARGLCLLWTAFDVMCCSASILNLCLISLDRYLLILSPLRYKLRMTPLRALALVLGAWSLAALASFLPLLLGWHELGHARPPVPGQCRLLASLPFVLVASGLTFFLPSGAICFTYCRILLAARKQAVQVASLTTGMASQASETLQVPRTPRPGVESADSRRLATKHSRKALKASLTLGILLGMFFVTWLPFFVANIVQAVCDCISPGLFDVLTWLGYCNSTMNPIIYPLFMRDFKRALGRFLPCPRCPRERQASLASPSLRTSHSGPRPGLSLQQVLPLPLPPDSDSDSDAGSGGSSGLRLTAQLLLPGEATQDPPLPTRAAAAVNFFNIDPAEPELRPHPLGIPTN
Chain of 5-hydroxytryptamine receptor 2A (P14842 whole entry): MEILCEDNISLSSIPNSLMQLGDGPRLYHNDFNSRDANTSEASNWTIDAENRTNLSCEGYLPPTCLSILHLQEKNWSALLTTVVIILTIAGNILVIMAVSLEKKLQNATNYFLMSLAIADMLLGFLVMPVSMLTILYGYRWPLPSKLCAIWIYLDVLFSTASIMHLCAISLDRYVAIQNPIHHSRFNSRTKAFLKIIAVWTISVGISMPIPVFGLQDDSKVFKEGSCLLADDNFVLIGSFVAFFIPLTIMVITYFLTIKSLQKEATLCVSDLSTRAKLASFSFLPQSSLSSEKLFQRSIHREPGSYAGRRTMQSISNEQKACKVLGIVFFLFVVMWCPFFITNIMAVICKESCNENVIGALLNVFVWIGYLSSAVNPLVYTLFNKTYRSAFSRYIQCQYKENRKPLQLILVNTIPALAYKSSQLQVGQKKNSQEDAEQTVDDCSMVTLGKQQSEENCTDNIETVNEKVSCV

For `CC1CCN(CC[C@H]2CCCN2S(=O)(=O)c2cccc(O)c2)CC1`, the Time in data set [1] is listed as 136.1 s; in [2], 110.8 s; in [3], 139.3 s. The Activity in data set [4] was 33%; in data set [5], “Non-toxic”; in data set [6], “Non-toxic”.

For `CCN(CCCCCN1CCC2CCCCC2C1)S(=O)(=O)c1cccc2cccnc12` (centres undefined), the negative logarithm of the Ki (pKi) is 6.50 in [7], 5.75 in data set [8], 7.48 in [9] and 5.34 in data set [11]. The molecule further yielded a Ki in data set [10] of 0.092 µM. The Ratio Ki in [12] came out at 9.5. Also, in data set [13], the antagonist dissociation constant (Kb) was 1.3 µM. The results for the Time in data set [1], in data set [2] and in data set [3] were 144.8 s, 158.6 s and 181.2 s, respectively.

Turning to `CCN(CCCCN1CCC2CCCCC2C1)S(=O)(=O)c1cccc2cccnc12` (centres undefined), the negative-log Ki (pKi) is 5.96 in data set [7], 5.20 in data set [8], 7.89 in data set [9] and 5.71 in data set [11]. The molecule also returned a Ki in [10] of 0.155 µM. Further, the Ratio Ki in [12] stood at 84.5. In addition, the Kb in data set [13] came out at 0.14 µM. The Time in data set [1] stood at 155.2 s; in [2], 128.1 s; in [3], 182.3 s. The Activity in [4] is reported as 22%; in data set [5] it was “Non-toxic”; in data set [6], “Non-toxic”.
